Laboratory results as given in ChEMBL document CHEMBL3588826, “Chimeric derivatives of functionalized amino acids and α-aminoamides: compounds with anticonvulsant activity in seizure models and inhibitory actions on central, peripheral, and cardiac isoforms of voltage-gated sodium channels” (Bioorg Med Chem, 2015).

Columns and labels:
[1] = Ratio of drug level in brain to plasma in Sprague-Dawley rat at 5 mg/kg, iv and 20 mg/kg, po measured after 6 hrs; assay type: ADME, organism-based; settings: read-out: BPR
How it was run: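 Pharmacokinetics in Sprague-Dawley rats given a single iv dose of 5 mg/kg or an oral dose of 20 mg/kg.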

Mus musculus = assay: Anticonvulsant activity in ip dosed albino Carworth Farms No. 1 mouse measured at 0.25 hrs by maximal electroshock seizure test; assay type: functional; settings: Carworth Farms No. 1, ip
How it was run: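 Screened under the NIH anticonvulsant program in male albino Carworth Farms No. 1 mice (ip) and male albino Sprague-Dawley rats (ip or oral). Protection tested by maximal electroshock or 6 Hz (32 mA) psychomotor stimulation.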

[2] = Inhibition of voltage-gated sodium channel in mouse CAD cells assessed as transition of channels to slow-inactivated state measured at -50 mV by whole cell patch-clamp electrophysiology; assay type: cell-based
How it was run: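 CAD cells were grown in Ham's F12/DMEM with 10% FBS at 37 °C and 5% CO2, with native Na+ currents mostly from Nav1.7. Whole-cell voltage clamp at room temperature across a range of concentrations against 0.1% DMSO. IC50 for induction of slow inactivation was taken from concentration-response curves at −50 mV (also at +20 mV).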

[3] = target: Sodium channel protein type 5 subunit alpha (Homo sapiens, UniProt Q14524); assay: Frequency-dependent inhibition of human Nav1.5 expressed in HEK293 cells assessed as current amplitude at 10 uM by whole cell patch-clamp electrophysiology; assay type: cell-based; settings: hek293, 10 µM
How it was run: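 Stable HEK293 lines expressing hNav1.1, rNav1.3, hNav1.7 or hNav1.5 were recorded by whole-cell voltage clamp at room temperature, with 10 μM compound versus 0.1% DMSO. A 30-pulse train was applied, and the read-out was the fraction of current remaining at the last pulse normalized to the first. Nav1.5 used hyperpolarized protocols.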

[4] = target: Voltage-gated inwardly rectifying potassium channel KCNH2 (Homo sapiens, UniProt Q12809); assay: Binding affinity to human ERG at 30 uM by PatchExpress analysis
Chain of Voltage-gated inwardly rectifying potassium channel KCNH2 (Q12809 whole entry): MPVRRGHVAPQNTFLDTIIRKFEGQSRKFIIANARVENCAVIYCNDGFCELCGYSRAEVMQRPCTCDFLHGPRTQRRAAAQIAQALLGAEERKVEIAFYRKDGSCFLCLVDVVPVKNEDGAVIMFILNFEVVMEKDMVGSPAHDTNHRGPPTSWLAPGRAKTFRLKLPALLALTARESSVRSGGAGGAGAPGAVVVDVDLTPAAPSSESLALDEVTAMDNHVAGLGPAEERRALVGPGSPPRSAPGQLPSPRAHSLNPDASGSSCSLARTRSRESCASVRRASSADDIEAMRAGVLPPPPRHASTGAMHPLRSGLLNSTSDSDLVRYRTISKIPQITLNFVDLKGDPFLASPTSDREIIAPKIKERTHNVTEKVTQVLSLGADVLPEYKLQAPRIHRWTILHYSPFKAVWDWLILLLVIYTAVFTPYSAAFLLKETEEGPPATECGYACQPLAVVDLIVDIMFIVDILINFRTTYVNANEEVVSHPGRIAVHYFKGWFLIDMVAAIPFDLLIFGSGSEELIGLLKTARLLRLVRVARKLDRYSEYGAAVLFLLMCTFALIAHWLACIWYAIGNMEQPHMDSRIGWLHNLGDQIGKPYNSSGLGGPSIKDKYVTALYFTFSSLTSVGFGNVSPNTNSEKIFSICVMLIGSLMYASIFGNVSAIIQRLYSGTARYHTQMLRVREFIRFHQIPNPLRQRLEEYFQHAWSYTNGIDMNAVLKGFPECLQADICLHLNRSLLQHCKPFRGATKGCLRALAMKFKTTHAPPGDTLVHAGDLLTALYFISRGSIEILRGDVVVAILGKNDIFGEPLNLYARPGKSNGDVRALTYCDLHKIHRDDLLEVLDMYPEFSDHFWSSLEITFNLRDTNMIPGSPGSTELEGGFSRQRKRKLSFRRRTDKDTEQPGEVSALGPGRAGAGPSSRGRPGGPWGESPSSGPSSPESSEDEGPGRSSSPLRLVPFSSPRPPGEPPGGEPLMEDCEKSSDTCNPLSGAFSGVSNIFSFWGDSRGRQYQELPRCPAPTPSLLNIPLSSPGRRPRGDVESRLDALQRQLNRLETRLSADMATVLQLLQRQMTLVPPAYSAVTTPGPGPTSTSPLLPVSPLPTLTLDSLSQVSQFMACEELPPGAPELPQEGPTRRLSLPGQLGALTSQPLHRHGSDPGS

Chain of Sodium channel protein type 5 subunit alpha (Q14524 whole entry): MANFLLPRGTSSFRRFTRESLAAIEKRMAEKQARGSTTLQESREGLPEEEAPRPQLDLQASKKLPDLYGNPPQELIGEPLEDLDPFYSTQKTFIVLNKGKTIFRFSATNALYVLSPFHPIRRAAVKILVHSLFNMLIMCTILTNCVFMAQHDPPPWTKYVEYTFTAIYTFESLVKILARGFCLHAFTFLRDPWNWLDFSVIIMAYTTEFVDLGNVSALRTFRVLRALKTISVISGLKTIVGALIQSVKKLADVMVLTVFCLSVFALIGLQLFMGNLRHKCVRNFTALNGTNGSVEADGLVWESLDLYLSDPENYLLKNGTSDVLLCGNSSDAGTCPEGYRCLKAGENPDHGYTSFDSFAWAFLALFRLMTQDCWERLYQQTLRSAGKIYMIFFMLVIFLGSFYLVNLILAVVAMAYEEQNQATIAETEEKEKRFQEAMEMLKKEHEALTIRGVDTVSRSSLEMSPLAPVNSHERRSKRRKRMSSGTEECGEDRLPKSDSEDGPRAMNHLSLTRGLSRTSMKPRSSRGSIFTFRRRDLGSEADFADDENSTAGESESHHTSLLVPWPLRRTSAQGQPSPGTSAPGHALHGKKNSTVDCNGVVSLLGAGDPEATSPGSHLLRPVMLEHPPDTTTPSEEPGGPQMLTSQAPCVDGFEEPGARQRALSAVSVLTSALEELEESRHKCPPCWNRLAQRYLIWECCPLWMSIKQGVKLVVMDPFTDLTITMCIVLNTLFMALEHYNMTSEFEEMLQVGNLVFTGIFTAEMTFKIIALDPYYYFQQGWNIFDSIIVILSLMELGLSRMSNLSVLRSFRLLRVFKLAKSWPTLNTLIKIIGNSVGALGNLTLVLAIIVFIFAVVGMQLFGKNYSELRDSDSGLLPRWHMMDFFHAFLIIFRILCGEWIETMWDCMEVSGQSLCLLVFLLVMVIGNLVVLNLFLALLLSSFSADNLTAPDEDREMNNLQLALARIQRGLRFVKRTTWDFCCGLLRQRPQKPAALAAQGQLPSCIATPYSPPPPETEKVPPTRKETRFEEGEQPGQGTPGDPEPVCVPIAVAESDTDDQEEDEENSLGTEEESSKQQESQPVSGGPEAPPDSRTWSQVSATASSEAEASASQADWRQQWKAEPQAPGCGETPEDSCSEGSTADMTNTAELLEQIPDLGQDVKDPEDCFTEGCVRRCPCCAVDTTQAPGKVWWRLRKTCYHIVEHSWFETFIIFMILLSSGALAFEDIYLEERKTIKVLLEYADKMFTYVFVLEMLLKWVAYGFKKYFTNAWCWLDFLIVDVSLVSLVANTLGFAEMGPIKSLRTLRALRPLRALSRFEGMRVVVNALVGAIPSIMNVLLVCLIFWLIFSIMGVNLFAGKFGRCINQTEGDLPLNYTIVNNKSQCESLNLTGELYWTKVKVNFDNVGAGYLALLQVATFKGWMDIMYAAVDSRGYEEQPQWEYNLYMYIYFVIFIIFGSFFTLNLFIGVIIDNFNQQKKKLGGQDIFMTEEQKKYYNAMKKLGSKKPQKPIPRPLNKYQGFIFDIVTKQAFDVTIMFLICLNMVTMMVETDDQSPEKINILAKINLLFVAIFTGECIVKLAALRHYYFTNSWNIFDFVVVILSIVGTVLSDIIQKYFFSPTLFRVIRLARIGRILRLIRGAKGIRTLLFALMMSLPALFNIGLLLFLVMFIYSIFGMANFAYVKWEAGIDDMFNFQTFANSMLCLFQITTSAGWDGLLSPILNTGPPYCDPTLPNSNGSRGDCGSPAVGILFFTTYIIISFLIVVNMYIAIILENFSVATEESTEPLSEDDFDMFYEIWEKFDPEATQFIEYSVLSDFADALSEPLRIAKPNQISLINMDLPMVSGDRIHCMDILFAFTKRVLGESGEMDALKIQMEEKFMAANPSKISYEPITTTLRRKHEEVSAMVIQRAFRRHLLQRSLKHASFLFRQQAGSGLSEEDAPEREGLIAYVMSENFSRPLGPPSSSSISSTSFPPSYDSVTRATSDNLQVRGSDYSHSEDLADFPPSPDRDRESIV

Work on `COC[C@@H](NC(C)=O)C(=O)NCc1ccc(Oc2cccc(OC(F)(F)F)c2)cc1` yielded a Kp at 6 h [1] of 1.2, an ED50 (Mus musculus) of 6.5 mg/kg and an IC50 [2] of 700 nM. For the same molecule, the “inhibition (INH)” value [3] was “Not Active” and the Activity [4] was “Not Active”.
